Data: ChEMBL document CHEMBL1629483, “Synthesis of novel chiral Δ2-isoxazoline derivatives related to ABT-418 and estimation of their affinity at neuronal nicotinic acetylcholine receptor subtypes” (Eur J Med Chem, 2010)

Assays:
[1] = target: Neuronal acetylcholine receptor; alpha4/beta2 (Rattus norvegicus, UniProt P09483+P12390); test: Displacement of [3H]epibatidine from alpha4beta2 nAChR in rat cortical membranes by beta counting; type: cell membranes, Membrane
In short: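 Rat cortex membranes were washed twice by homogenisation in pH 7.4 phosphate/1 M NaCl/EDTA/EGTA/PMSF buffer and 60,000g spins, then resuspended in pH 7 Tris buffer. Nonspecific binding used 100 nM epibatidine. Filtered on PEI-soaked GF/C. Ki from three independent competition curves (LIGAND).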

[2] = target: Muscarinic acetylcholine receptor M3 (Homo sapiens) (UniProt P20309); test: Displacement of [3H]quinuclidinyl benzylate from human muscarinic M3 receptor expressed in CHO cells at 10 uM; type: cell-based
[3] = target: T1, Muscarinic acetylcholine receptor M2 (Homo sapiens) (UniProt P08172); test: Displacement of [3H]quinuclidinyl benzylate from human muscarinic M2 receptor expressed in CHO cells at 10 uM; type: cell-based
T1 sequence (whole entry): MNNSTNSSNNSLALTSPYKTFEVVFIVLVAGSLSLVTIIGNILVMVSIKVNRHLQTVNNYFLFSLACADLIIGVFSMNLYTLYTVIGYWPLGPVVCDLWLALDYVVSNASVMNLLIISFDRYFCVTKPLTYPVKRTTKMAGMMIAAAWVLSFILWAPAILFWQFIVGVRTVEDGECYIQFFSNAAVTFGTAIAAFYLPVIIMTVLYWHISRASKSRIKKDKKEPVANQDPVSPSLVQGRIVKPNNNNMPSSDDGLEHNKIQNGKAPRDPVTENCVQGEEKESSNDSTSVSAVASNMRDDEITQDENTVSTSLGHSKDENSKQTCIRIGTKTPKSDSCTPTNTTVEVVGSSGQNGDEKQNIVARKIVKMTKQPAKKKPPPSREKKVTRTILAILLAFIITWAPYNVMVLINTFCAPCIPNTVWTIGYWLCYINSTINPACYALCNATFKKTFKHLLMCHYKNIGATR
In short: (§1)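 Single-concentration preliminary screen on membranes of transfected CHO cells expressing human M2 or M5 receptors, labelled with [3H]quinuclidinyl benzylate. Read-out was percent inhibition of radioligand binding.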

[4] = target: T2, Muscarinic acetylcholine receptor M4 (Homo sapiens) (UniProt P08173); test: Displacement of [3H]quinuclidinyl benzylate from human muscarinic M4 receptor expressed in CHO cells at 10 uM; type: cell-based
T2 sequence (whole entry): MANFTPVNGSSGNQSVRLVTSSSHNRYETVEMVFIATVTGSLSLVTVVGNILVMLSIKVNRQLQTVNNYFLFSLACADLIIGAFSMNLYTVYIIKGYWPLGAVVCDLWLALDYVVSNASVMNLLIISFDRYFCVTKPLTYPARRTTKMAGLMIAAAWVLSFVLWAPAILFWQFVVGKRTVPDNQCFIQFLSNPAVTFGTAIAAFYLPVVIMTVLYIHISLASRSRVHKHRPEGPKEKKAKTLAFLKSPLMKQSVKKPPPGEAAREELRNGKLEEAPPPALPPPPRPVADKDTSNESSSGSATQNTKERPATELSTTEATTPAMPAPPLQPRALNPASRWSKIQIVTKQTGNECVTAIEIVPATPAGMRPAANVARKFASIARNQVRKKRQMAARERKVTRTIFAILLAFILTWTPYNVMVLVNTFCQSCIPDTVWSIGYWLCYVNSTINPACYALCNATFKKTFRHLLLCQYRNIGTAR

[5] = target: T3, Muscarinic acetylcholine receptor M1 (Homo sapiens) (UniProt P11229); test: Displacement of [3H]quinuclidinyl benzylate from human muscarinic M1 receptor expressed in CHO cells at 10 uM; type: cell-based
T3 sequence (whole entry): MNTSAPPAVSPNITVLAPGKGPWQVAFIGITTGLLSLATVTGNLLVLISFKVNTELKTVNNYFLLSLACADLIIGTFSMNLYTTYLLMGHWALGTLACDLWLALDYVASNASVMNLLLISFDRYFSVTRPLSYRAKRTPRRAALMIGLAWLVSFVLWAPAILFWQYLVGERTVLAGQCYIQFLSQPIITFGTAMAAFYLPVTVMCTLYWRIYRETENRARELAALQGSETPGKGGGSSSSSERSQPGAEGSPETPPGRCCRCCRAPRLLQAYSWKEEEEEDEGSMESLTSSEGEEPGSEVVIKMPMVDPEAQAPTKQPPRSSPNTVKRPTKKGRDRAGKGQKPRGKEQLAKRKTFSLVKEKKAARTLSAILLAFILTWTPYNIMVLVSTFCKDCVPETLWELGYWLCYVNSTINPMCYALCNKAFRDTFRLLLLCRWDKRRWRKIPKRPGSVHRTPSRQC

[6] = target: Neuronal acetylcholine receptor subunit alpha-7 (Rattus norvegicus, UniProt Q05941); test: Displacement of [125I]-alpha-Bungarotoxin from alpha7 nAChR rat cortical membranes by gamma counting; type: cell membranes, Membrane
In short: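 Rat cortex membranes, prepared by twice-repeated homogenisation and high-speed centrifugation, were pre-incubated with compound for 30 min at r.t. Filtered on PEI-soaked GF/C filters and gamma counted. Ki from three independent competition experiments, fitted together with three saturation experiments by non-linear least squares (LIGAND).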

[7] = target: T4, Muscarinic acetylcholine receptor M5 (Homo sapiens) (UniProt P08912); test: Displacement of [3H]quinuclidinyl benzylate from human muscarinic M5 receptor expressed in CHO cells at 10 uM; type: cell-based; in short: as §1
T4 sequence (whole entry): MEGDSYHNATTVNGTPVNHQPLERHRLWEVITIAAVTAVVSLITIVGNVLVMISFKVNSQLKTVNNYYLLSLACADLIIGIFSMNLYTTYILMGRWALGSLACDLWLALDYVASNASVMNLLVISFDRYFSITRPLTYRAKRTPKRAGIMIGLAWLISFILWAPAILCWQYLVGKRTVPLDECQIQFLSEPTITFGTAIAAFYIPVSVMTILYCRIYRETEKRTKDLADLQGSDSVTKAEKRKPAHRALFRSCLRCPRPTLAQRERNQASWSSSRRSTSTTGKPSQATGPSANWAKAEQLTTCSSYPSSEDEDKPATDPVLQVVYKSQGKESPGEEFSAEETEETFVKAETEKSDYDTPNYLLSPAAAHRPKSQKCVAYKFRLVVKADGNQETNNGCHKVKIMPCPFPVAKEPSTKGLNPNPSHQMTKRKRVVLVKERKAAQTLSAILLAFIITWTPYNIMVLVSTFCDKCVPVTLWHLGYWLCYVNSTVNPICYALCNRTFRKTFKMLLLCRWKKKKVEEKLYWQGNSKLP

Chain of Neuronal acetylcholine receptor subunit alpha-7 (Q05941 whole entry): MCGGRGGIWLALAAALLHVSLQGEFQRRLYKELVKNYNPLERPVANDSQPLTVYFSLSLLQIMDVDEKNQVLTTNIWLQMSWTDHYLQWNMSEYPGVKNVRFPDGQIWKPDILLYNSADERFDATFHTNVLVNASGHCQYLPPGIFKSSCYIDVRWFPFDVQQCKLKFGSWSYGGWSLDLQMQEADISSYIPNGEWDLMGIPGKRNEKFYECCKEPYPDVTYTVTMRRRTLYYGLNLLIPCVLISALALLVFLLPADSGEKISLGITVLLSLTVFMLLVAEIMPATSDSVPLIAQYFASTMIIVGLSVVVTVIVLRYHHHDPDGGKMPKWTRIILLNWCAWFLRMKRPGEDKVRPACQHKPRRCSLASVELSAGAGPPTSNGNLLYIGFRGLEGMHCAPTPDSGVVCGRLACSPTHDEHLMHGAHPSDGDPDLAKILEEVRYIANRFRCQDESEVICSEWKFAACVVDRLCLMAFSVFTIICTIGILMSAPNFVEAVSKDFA
Chain of Muscarinic acetylcholine receptor M3 (Homo sapiens) (P20309 whole entry, looked up): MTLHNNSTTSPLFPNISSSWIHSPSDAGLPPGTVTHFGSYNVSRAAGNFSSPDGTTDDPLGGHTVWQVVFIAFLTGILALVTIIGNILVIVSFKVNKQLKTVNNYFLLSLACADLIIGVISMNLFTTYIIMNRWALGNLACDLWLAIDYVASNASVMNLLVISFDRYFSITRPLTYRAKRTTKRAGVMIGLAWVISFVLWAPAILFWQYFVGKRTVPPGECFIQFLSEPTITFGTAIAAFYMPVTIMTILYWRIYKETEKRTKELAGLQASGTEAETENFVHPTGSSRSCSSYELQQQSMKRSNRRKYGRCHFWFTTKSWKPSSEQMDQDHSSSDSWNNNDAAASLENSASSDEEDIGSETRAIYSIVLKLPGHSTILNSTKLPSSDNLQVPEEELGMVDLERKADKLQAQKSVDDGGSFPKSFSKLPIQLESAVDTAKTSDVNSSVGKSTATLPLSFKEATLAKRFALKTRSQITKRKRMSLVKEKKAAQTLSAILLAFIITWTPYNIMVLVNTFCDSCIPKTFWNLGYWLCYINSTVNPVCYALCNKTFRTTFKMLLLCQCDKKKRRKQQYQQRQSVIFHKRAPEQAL
Chain of Neuronal acetylcholine receptor; alpha4/beta2 (P09483 whole entry): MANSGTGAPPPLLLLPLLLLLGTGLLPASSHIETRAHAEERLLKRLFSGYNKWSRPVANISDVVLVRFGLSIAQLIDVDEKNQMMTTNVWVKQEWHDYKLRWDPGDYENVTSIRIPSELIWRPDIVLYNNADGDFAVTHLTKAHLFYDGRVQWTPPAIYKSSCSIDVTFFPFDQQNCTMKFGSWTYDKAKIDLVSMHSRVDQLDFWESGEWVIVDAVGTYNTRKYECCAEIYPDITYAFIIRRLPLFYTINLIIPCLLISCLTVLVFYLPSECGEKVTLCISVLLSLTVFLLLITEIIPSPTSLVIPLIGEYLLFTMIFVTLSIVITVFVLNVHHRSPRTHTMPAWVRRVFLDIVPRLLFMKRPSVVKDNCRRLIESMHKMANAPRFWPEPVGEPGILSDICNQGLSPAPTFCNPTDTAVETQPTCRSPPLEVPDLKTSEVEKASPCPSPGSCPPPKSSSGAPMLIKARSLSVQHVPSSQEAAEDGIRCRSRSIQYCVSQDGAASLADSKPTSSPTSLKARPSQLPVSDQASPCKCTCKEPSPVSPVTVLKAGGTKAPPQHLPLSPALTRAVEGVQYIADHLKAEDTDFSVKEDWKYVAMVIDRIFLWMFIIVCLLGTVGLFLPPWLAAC
Chain of Neuronal acetylcholine receptor; alpha4/beta2 (P12390 whole entry): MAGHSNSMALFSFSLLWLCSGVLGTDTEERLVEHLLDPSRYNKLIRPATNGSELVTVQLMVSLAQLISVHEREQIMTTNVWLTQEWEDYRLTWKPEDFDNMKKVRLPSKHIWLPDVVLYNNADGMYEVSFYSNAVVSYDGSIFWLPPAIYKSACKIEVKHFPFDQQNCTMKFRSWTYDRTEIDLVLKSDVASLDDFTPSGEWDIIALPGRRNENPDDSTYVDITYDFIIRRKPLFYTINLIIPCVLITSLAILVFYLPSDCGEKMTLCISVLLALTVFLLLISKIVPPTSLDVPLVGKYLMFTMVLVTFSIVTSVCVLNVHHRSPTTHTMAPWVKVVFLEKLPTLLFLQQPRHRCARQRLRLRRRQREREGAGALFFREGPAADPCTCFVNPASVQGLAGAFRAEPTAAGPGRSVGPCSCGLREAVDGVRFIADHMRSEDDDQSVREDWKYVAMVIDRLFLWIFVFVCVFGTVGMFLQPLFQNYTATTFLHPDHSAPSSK

For `BrC1=NO[C@@H]([C@@H]2CCCN2)C1`, the Ki [1] was 4.2 µM, the Activity [2] was under 50% and the Activity [3] was under 50%. The Activity [4] was under 50%, the Activity [5] was under 50% and the Ki [6] was 35 µM. For the same molecule, the Activity [7] was under 50%.

In the case of `CC1=NO[C@@H]([C@@H]2CCCN2)C1`, the Ki [1] is reported as 18 µM, the Activity [2] is reported as under 50% and the Activity [3] is reported as under 50%. For the same molecule, the Activity [4] was under 50%, the Activity [5] was under 50% and the Ki [6] was 40 µM. It also gave an Activity [7] of under 50%.

`COC1=NO[C@H]([C@@H]2CCCN2)C1` showed a Ki [1] of 50 µM, an Activity [2] of under 50% and an Activity [3] of under 50%. For the same molecule, the Activity [4] was under 50%, the Activity [5] was under 50% and the Ki [6] was 11.3 µM. The Activity [7] was under 50%.

Molecule `CC(C)(C)OC1=NO[C@H]([C@@H]2CCCN2)C1` has a Ki [1] of 184 µM, an Activity [2] of under 50% and an Activity [3] of under 50%. The Activity [4] was under 50%, the Activity [5] was under 50% and the Ki [6] was over 500 µM. The Activity [7] was under 50%.

With `COC1=NO[C@@H]([C@@H]2CCCN2)C1` the Ki [1] was 28 µM, the Activity [2] was under 50% and the Activity [3] was under 50%. The Activity [4] was under 50%, the Activity [5] was under 50% and the Ki [6] was 277 µM. The Activity [7] was under 50%.

Work on `CC1=NO[C@@H]([C@@H]2CCCN2C)C1` yielded a Ki [1] of 12 µM, an Activity [2] of under 50% and an Activity [3] of under 50%. It also gave an Activity [4] of under 50%, an Activity [5] of under 50% and a Ki [6] of 325 µM. It also gave an Activity [7] of under 50%.

In the case of `COC1=NO[C@@H]([C@@H]2CCCN2C)C1`, the Ki [1] is reported as 10.3 µM, the Activity [2] is reported as under 50% and the Activity [3] is reported as under 50%. For the same molecule, the Activity [4] was under 50%, the Activity [5] was under 50% and the Ki [6] was 2.9 µM. It also gave an Activity [7] of under 50%.

Work on `CN1CCC[C@H]1[C@H]1CC(Br)=NO1` yielded a Ki [1] of 3.8 µM, an Activity [2] of under 50% and an Activity [3] of under 50%. It also gave an Activity [4] of under 50%, an Activity [5] of under 50% and a Ki [6] of 43 µM. The Activity [7] was under 50%.

For `CC1=NO[C@H]([C@@H]2CCCN2)C1`, the Ki [1] was 5.1 µM, the Activity [2] was under 50% and the Activity [3] was under 50%. For the same molecule, the Activity [4] was under 50%, the Activity [5] was under 50% and the Ki [6] was 0.44 µM. It also gave an Activity [7] of under 50%.
